Measurements published in ChEMBL document CHEMBL5150021, “Identification of 5-(Aryl/Heteroaryl)amino-4-quinolones as Potent Membrane-Disrupting Agents to Combat Antibiotic-Resistant Gram-Positive Bacteria” (J Med Chem, 2022).
≈ marks a conversion by molar mass, not a printed value. Calls of active or inactive are those of the source. The calls are words filed in the database; no cut-off is given here.

Legend:
[1] = tested on: Staphylococcus aureus; assay: Antibacterial activity against methicillin resistant Staphylococcus aureus FPR3757 assessed as inhibition of bacterial growth incubated for 24 hrs by CLSI based method; type: functional; conditions: read-out: MIC100
How it was run: (§1)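 It was mixed 1:1 with twofold serial compound dilutions and incubated stationary at 37 °C for 24 h. MIC was the lowest concentration giving complete inhibition of observable growth, with an oxacillin control.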

[2] = tested on: Staphylococcus aureus; assay: Antibacterial activity against methicillin resistant Staphylococcus aureus assessed as inhibition of bacterial growth incubated for 15 hrs by CLSI based broth microdilution method; type: functional
[3] = tested on: Staphylococcus epidermidis; assay: Antibacterial activity against Staphylococcus epidermidis NIF104008 assessed as inhibition of bacterial growth incubated for 24 hrs by CLSI based method; type: functional
How it was run: (§2)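 Broth microdilution per CLSI. Equal volume of twofold serial compound dilutions added. Incubated stationary at 37 °C for 24 h. MIC taken as lowest concentration giving complete inhibition of visible growth. Oxacillin control for Gram-positives, ceftriaxone for Gram-negatives.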

[4] = tested on: Staphylococcus aureus; assay: Antibacterial activity against methicillin resistant Staphylococcus aureus FPR3757 assessed as inhibition of bacterial growth incubated for 24 hrs in presence of 10% mouse serum by CLSI based method; type: functional
How it was run: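 CLSI broth microdilution against MRSA FPR3757 (USA300) in Mueller–Hinton broth supplemented with 10% serum (fetal bovine or mouse). Inoculum 10⁶ CFU/mL with twofold serial compound dilutions, stationary incubation at 37 °C for 24 h. MIC read as lowest concentration with complete inhibition of visible growth.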

[5] = tested on: Cell membrane; assay: Induction of cell membrane damage in Staphylococcus aureus USA300 assessed as bulging of the septum at 1 times MIC measured after 1 hrs by TEM analysis
How it was run: (§3)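 Fixed in glutaraldehyde/paraformaldehyde in cacodylate pH 7.4, post-fixed with osmium tetroxide, stained with uranyl acetate, resin-embedded, thin-sectioned and imaged by TEM.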

[6] = tested on: Klebsiella pneumoniae; assay: Antibacterial activity against Klebsiella pneumoniae 7117 assessed as inhibition of bacterial growth incubated for 24 hrs by CLSI based method; type: functional; how it was run: as §2
[7] = tested on: Staphylococcus aureus; assay: Antibacterial activity against methicillin-resistant Staphylococcus aureus COL assessed as inhibition of bacterial growth incubated for 24 hrs by CLSI based method; type: functional; how it was run: as §2
[8] = tested on: Cell membrane; assay: Induction of cell membrane damage in Staphylococcus aureus USA300 assessed as cross-wall-septum formation with reduced splitting at 1 times MIC measured after 10 mins by TEM analysis; type: subcellular
[9] = tested on: Staphylococcus aureus; assay: Antibacterial activity against methicillin-resistant Staphylococcus aureus MW2 assessed as inhibition of bacterial growth incubated for 24 hrs by CLSI based method; type: functional; how it was run: as §2
[10] = Cmax in CD-1 mouse at 10 mg/kg, po administered as single dose and measured for 24 hrs by LC-MS/MS analysis; type: ADME, organism-based; design: time 24 hrs, dose 10 mg/kg, route po; conditions: in vivo
[11] = tested on: Staphylococcus aureus; assay: Antibacterial activity against community-associated methicillin-resistant Staphylococcus aureus USA300 FPR3757 assessed as inhibition of bacterial growth incubated for 24 hrs by CLSI based method; type: functional; how it was run: as §1
[12] = tested on: Enterococcus faecalis; assay: Antibacterial activity against Enterococcus faecalis DHMC #1 assessed as inhibition of bacterial growth incubated for 24 hrs by CLSI based method; type: functional; how it was run: as §2
[13] = AUC (0 to 24 hrs) in CD-1 mouse at 10 mg/kg, po administered as single dose and measured for 24 hrs by LC-MS/MS analysis; type: ADME, organism-based; design: time 24 hrs, dose 10 mg/kg, route po; conditions: in vivo
[14] = tested on: Staphylococcus aureus; assay: Antibacterial activity against methicillin-resistant Staphylococcus aureus NRS71 assessed as inhibition of bacterial growth incubated for 24 hrs by CLSI based method; type: functional; how it was run: as §2
[15] = Half life in CD-1 mouse at 0.5 mg/kg, iv administered as single dose and measured for 24 hrs by LC-MS/MS analysis; type: ADME, organism-based; conditions: in vivo
How it was run: (§4)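 Six-week-old female CD-1 mice (n = 3 per route). Dosing: single 0.5 mg/kg i.v. in 5% DMA/95% (4% Cremophor EL), or 10 mg/kg oral gavage in 5% DMA/60% PEG 300/35% D5W. Tail-vein blood is collected to 24 h into K2EDTA, and plasma is analysed by LC-MS/MS. Parameters come from noncompartmental analysis.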

[16] = tested on: Staphylococcus aureus; assay: Antibacterial activity against methicillin-resistant Staphylococcus aureus N315 assessed as inhibition of bacterial growth incubated for 24 hrs by CLSI based method; type: functional; how it was run: as §2
[17] = tested on: Erythrocyte; assay: Hemolytic activity in sheep erythrocytes at 32 ug/ml incubated for 1 hr; type: toxicity, cell-based, Ovis aries; conditions: dose 32 µg/ml
How it was run: (§5)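 4% sheep erythrocytes mixed 1:1 with twofold serial compound dilutions in PBS, incubated stationary 1 h at 37 °C, then centrifuged at 500g for 5 min. Supernatant A540 is measured and percent hemolysis is calculated relative to DMSO vehicle (0%) and Triton X-100 (100%). Triplicate, mean ± SD.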

[18] = Oral bioavailability in CD-1 mouse at 10 mg/kg administered as single dose and measured for 24 hrs by LC-MS/MS analysis; type: ADME, organism-based; conditions: in vivo; how it was run: as §4
[19] = tested on: Enterococcus faecium; assay: Antibacterial activity against Enterococcus faecium ATCC19579 assessed as inhibition of bacterial growth incubated for 24 hrs by CLSI based method; type: functional; how it was run: as §2
[20] = tested on: Vero; assay: Cytotoxicity against African green monkey Vero cells assessed as increase in LDH release at 0.47 to 30 uM incubated for 24 hrs; type: toxicity, cell-based; conditions: chlorocebus sabaeus, dose 0.47-30 µM
How it was run: (§6)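 Confluent Vero cells (maintained in RPMI 1640 + 10% FBS, 37 °C, 5% CO2) exposed to compound at 0.47–30 μM (twofold dilutions) in serum-free medium for 24 h at 37 °C. LDH in supernatant is measured colorimetrically at 490 nm and expressed as percent of 2% detergent positive control.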

[21] = AUC (0 to 24 hrs) in CD-1 mouse at 0.5 mg/kg, iv administered as single dose and measured for 24 hrs by LC-MS/MS analysis; type: ADME, organism-based; design: time 24 hrs, dose 0.5 mg/kg, route iv; conditions: in vivo
How it was run: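 Six-week-old female CD-1 mice (20–25 g; n = 3) received one intravenous injection at 0.5 mg/kg in 5% DMA:95% (4% Cremophor EL). […] Plasma was stored at −80 °C and quantified by LC-MS/MS. AUC came from noncompartmental analysis, reported as mean ± SD.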

[22] = tested on: Cell membrane; assay: Induction of cell membrane damage in Staphylococcus aureus USA300 assessed as membrane wrinkling at 1 times MIC measured after 1 hrs by TEM analysis; how it was run: as §3
[23] = Cytotoxicity against sheep erythrocytes assessed as reduction in cell viability; type: toxicity, cell-based, Ovis aries, Erythrocyte; how it was run: as §5
[24] = Volume of distribution in CD-1 mouse at 0.5 mg/kg, iv administered as single dose and measured for 24 hrs by LC-MS/MS analysis; type: ADME, organism-based; conditions: in vivo; how it was run: as §4
[25] = tested on: Cell membrane; assay: Induction of cell membrane damage in Staphylococcus aureus USA300 assessed as mesosome-like membrane inclusions at 1 times MIC measured after 1 hrs by TEM analysis; how it was run: as §3
[26] = tested on: Staphylococcus epidermidis; assay: Antibacterial activity against Staphylococcus epidermidis NIF104003 assessed as inhibition of bacterial growth incubated for 24 hrs by CLSI based method; type: functional; how it was run: as §2
[27] = Kinetic aqueous solubility of the compound in DPBS at pH 7.4 at 100 ug/ml measured after 6 hrs by LC-MS/MS analysis; type: physicochemical; conditions: buffer, pH 7.4, 6 h, dose 100 µg/ml
[28] = tested on: Enterobacter cloacae; assay: Antibacterial activity against Enterobacter cloacae ND-21 assessed as inhibition of bacterial growth incubated for 24 hrs by CLSI based method; type: functional; how it was run: as §2
[29] = tested on: Enterococcus faecium; assay: Antibacterial activity against Enterococcus faecium DHMC #1 assessed as inhibition of bacterial growth incubated for 24 hrs by CLSI based method; type: functional; how it was run: as §2
[30] = tested on: Staphylococcus aureus; assay: microbe, parasite or virus in culture; conditions: USA300 FPR3757, 24 h
[31] = tested on: Enterococcus faecalis; assay: Antibacterial activity against Enterococcus faecalis ATCC700802 assessed as inhibition of bacterial growth incubated for 24 hrs by CLSI based method; type: functional; how it was run: as §2
[32] = tested on: Vero; assay: Cytotoxicity against African green monkey Vero cells assessed as increase in LDH release at 30 uM incubated for 24 hrs relative to control; type: toxicity, cell-based; conditions: chlorocebus sabaeus; how it was run: as §6
[33] = Protein binding in human plasma at […] incubated for 4 hrs under shaking condition by LC-MS/MS based equilibrium dialysis method; type: ADME, cell-free
How it was run: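 Rapid equilibrium dialysis (8k MWCO). Compound is spiked into human plasma at 10 μg/mL and dialysed against DPBS pH 7.4 with shaking for 4 h at 37 °C. Matrices are matched, proteins precipitated with methanol containing internal standard, and both chambers quantified by LC-MS/MS against a calibration curve. Percent free and bound are calculated from chamber concentrations.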

[34] = tested on: Escherichia coli; assay: Antibacterial activity against Escherichia coli DHMC-1 assessed as inhibition of bacterial growth incubated for 24 hrs by CLSI based method; type: functional; how it was run: as §2
[35] = tested on: Candida albicans; assay: Antifungal activity against Candida albicans SC5314 assessed as inhibition of bacterial growth incubated for 24 hrs by CLSI based method; type: functional
How it was run: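 Broth microdilution per CLSI. It is mixed 1:1 with twofold serial compound dilutions and incubated stationary at 35 °C for 24 h. MIC is read as the lowest concentration with no observable growth.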

## Oc1cc(C(F)(F)F)nc2c(OC(F)(F)F)cccc12
[1]
  MIC: 5 µg/mL (≈ 16.8 µM)
[2]
  MIC: 8 µg/mL (≈ 26.9 µM)

## O=c1cc(C(F)(F)F)[nH]c2cc(C(F)(F)F)cc(Nc3ccc(C(F)(F)F)cn3)c12
[1]
  MIC: < 0.0625 µg/mL
[3]
  MIC: < 0.06 µg/mL
[4]
  MIC: 4 µg/mL
[5]
  Activity: Active
[6]
  MIC: > 128 µg/mL
[7]
  MIC: < 0.06 µg/mL
[8]
  Activity: Active
[9]
  MIC: < 0.06 µg/mL
[10]
  Cmax: 3100 ng/mL
[11]
  MIC: 0.0625 µg/mL (≈ 0.142 µM)
[12]
  MIC: 2 µg/mL (≈ 4.53 µM)
[13]
  AUC: 43300 ng·h/mL
[14]
  MIC: < 0.06 µg/mL
[15]
  t1/2: 1.88 h
[16]
  MIC: < 0.06 µg/mL
[17]
  Activity: Non-Toxic
[18]
  F: 51.6%
[19]
  MIC: < 0.06 µg/mL
[20]
  Activity: Non-Toxic
[21]
  AUC: 4200 ng·h/mL
[22]
  Activity: Active
[23]
  CC50: > 32 µg/mL
[24]
  Vd: 0.322 L/kg
[25]
  Activity: Active
[26]
  MIC: < 0.06 µg/mL
[27]
  Kinetic_solubility: 2.4 µg/mL
[28]
  MIC: > 128 µg/mL
[29]
  MIC: 2 µg/mL (≈ 4.53 µM)
[30]
  MBC: 2 µg/mL (≈ 4.53 µM)
[31]
  MIC: 2 µg/mL (≈ 4.53 µM)
[32]
  Activity: 20%
[33]
  PPB: 99.7%
[34]
  MIC: > 128 µg/mL
[35]
  MIC: 256 µg/mL (≈ 580 µM)
